These results are taken from ChEMBL document CHEMBL4002611, “Discovery of medium ring thiophosphorus based heterocycles as antiproliferative agents” (Bioorg Med Chem Lett, 2017).

Data set [1] deals with MCF7. Nature of the data set: Antiproliferative activity against human MCF7 cells after 4 days by crystal violet staining based spectrophotometric method. Conditions: MCF7, 96 h; call rule not given here. It counts as functional, cell-based.
The subject of another data set is SK-OV-3. Kind of data set: Antiproliferative activity against human SKOV3 cells after 4 days by crystal violet staining based spectrophotometric method. The data set is classed as functional, cell-based. Particulars: SK-OV-3, 96 h.
In the next data set the test system is WI-38. Kind of data set: Antiproliferative activity against human WI38 cells after 4 days by crystal violet staining based spectrophotometric method. The data set is classed as ADME, cell-based. Conditions: WI-38, 96 h.
Data set [2] can be described thus: Drug metabolism in pH 7.4 PBS buffer assessed as H2S release from compound at 5 mM incubated for 4 days by DNS-Az probe based fluorescence assay. Conditions: pH 7.4, 96 h, 5000 µM. It counts as physicochemical. The essentials: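 H₂S release in solution was measured with an H₂S-specific dansyl azide fluorescent probe after incubation at 37 °C for 4 days, against a blank sample.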

Data set [3] can be described thus: Therapeutic index, ratio of IC50 for human WI38 cells to IC50 for human MCF7 cells.
A short description of data set [4]: Permeability of the compound by PAMPA. It counts as physicochemical. Conditions: read-out: permeability. On the technique in general: The PAMPA barrier holds no transporters, so it reflects passive diffusion.
Data set [5] can be described thus: Drug metabolism in human MCF7 cells assessed as H2S release from compound at 400 uM incubated for 5 hrs by confocal microscopic assay. Particulars: mcf7, 5 h. The data set is classed as ADME, cell-based. The essentials:
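MCF-7 cells loaded with an H₂S-sensitive fluorescent probe for 2 h at 37 °C, washed, then exposed to H₂S donors for 5 h before confocal imaging. Controls were untreated cells, probe alone, and NaHS.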

Data set [6] has as its system MCF7. Kind of data set: Antiproliferative activity against human MCF7 cells after 72 hrs in presence of 1 uM Na2S by MTT assay. It counts as functional, cell-based. Conditions: MCF7, 72 h. The essentials: (§1)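 Na₂S, which forms H₂S immediately in water, was added together with the test compound to MCF7 cells as a single administration. Proliferation was read by MTT assay.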

In data set [7] the test system is MCF7. Nature of the data set: Antiproliferative activity against human MCF7 cells after 72 hrs in presence of 100 uM Na2S by MTT assay. The data set is classed as functional, cell-based. Conditions: MCF7, 72 h. The essentials:
as §1
(Tetrazolium assays rely on reduction of a dye to a coloured formazan, in cell work by metabolically active cells.)

In data set [8] the test system is MCF7. Nature of the data set: Antiproliferative activity against human MCF7 cells after 72 hrs in presence of 10 uM Na2S by MTT assay. It counts as functional, cell-based. Conditions: MCF7, 72 h. The method in brief: as §1

Regarding `O=S(=O)(c1ccc(Cl)cc1)N1c2ccccc2OP1(=S)c1ccccc1` (stereo not given), the IC50 (usually the concentration needed to halve the response being measured) worked out at 107 µM in the data set on MCF7 [1] and 110 µM in the data set with SK-OV-3.
Take `S=P1(c2ccccc2)OCC2C3CCC(O3)C2CO1` (stereo not given): the IC50 in the data set with WI-38, with MCF7 [1] and with SK-OV-3 was above 400 µM throughout.
With `COc1ccc(P2(=S)Oc3ccccc3O2)cc1`, the IC50 was determined as 250 µM in the data set with WI-38, 281 µM in the data set on MCF7 [1] and 193 µM in the data set with SK-OV-3.
As to `S=P1(c2ccccc2)OCc2ccccc2CO1`, the values for the IC50 in the data set with WI-38, with MCF7 [1] and in the data set on SK-OV-3 were 134 µM, above 400 µM and 51.2 µM, respectively.
The matching figures for `S=P1(c2ccccc2)N[C@@H](c2ccccc2)[C@H](c2ccccc2)N1`: 145 µM, 165 µM and 164 µM.
As to `COc1ccc(P2(=S)OC[C@@H]3OC(C)(C)O[C@H]3CO2)cc1`, the IC50 with WI-38 was above 400 µM; in the data set on MCF7 [1], above 400 µM; in the data set with SK-OV-3 it was 374 µM. The H2S released entry in data set [2] is “Not Active”.
Take `COc1ccc(P2(=S)Oc3ccc(Br)cc3-c3cc(Br)ccc3O2)cc1`: the IC50 in the data set with MCF7 [1] and with SK-OV-3 was above 400 µM throughout. For the same molecule, in [2], the H2S released result is “Not Active”.
Consider `S=P1(c2ccccc2)NCc2ccccc2N1` (stereo not given), for which the IC50 is 173 µM in the data set on WI-38, above 400 µM in the data set with MCF7 [1] and above 400 µM in the data set with SK-OV-3.
With `COc1ccc2c(c1)NP(=S)(c1ccccc1)O2` (stereo not given), the IC50 in the data set on MCF7 [1] is 26.2 µM; in the data set with SK-OV-3, 24.1 µM.
Take `S=P1(c2ccc(Oc3ccccc3)cc2)Nc2ccccc2CO1` (stereo not given): the IC50 in the data set with WI-38 is 108 µM; in the data set with MCF7 [1], 29.4 µM; in the data set with SK-OV-3, 48.4 µM.
`S=P1(c2ccccc2)Oc2ccccc2-c2ccccc2O1`: the IC50 was found to be 400 µM with WI-38, 140 µM in the data set with MCF7 [1] and 103 µM in the data set on SK-OV-3. The “Ratio IC50” value in data set [3] amounted to 3. The H2S released result in data set [2] is “Not Active”.
For the molecule `COc1ccc2c(c1)NP(=S)(c1ccc(Oc3ccccc3)cc1)O2` (stereo not given), the values for the IC50 with MCF7 [1] and in the data set on SK-OV-3 were 32.1 µM and 27.9 µM, respectively.
Take `S=P1(c2ccccc2)OCc2cccc3cccc(c23)CO1`: the IC50 stood at 76.2 µM in the data set on WI-38, 71.1 µM in the data set with MCF7 [1] and 51.1 µM in the data set with SK-OV-3.
For `Cc1ccc(S(=O)(=O)N2c3ccccc3OP2(=S)c2ccccc2)cc1` (stereo not given), the IC50 worked out at 353 µM in the data set on WI-38, 181 µM in the data set with MCF7 [1] and 230 µM in the data set with SK-OV-3.
For the molecule `COc1ccc(P2(=S)Nc3ccccc3CO2)cc1` (stereo not given), the concentration for half-maximal inhibition (IC50) with WI-38 was 392 µM; in the data set on MCF7 [1] it was 200 µM; with SK-OV-3 it was 91.4 µM.
Take `S=P(S)(NCc1ccccc1)c1ccc(Oc2ccccc2)cc1` (stereo not given): the IC50 with WI-38 was 104 µM; in the data set with SK-OV-3, 47 µM. In addition, the Papp in data set [4] turned out to be 1.9 ×10⁻⁶ cm/s. Further, the Drug metabolism entry in data set [5] was “Metabolite_Detected”.
Turning to `COc1ccc(P2(=S)Oc3ccccc3-c3ccccc3O2)cc1`, the IC50 was 1.38 µM in the data set with WI-38; 0.76 to 0.82 µM with MCF7 [1]; 1.17 µM with MCF7 [6]; 1.44 µM with MCF7 [7]; 0.76 µM with SK-OV-3; 1.01 µM in the data set on MCF7 [8]. In addition, the “Ratio IC50” value in data set [3] was determined as 2. For the same molecule, the H2S released in data set [2] is 2 µM. Moreover, in data set [5], the Drug metabolism entry is “Metabolite_Detected”.
The molecule `S=P1(c2ccccc2)Nc2ccccc2O1` (stereo not given) showed an IC50 with WI-38 above 50 µM. Moreover, the Drug metabolism result in data set [5] is listed as “Metabolite_Detected”.
Regarding `COc1cccc2c1OP(=S)(c1ccccc1)O2` (stereo not given), the IC50 is 40.3 µM in the data set with WI-38, 40.7 µM in the data set with MCF7 [1] and 29.7 µM with SK-OV-3.
As to `S=P1(c2ccccc2)Oc2ccc(-c3ccccc3)cc2-c2cc(-c3ccccc3)ccc2O1`, the IC50 in the data set on MCF7 [1] and in the data set on SK-OV-3 was above 400 µM throughout.
In the case of `S=P1(c2ccccc2)Oc2ccc(Br)cc2-c2cc(Br)ccc2O1`, the IC50 in the data set on MCF7 [1] and with SK-OV-3 was above 400 µM each time.
For the molecule `COc1ccc(P2(=O)Oc3ccccc3-c3ccccc3O2)cc1`, the IC50 is 18.6 µM in the data set with WI-38; 11 to 69 µM in the data set on MCF7 [1]; 59 µM in the data set with MCF7 [6]; 50.6 µM in the data set on MCF7 [7]; 5.94 µM with SK-OV-3; 52.9 µM in the data set with MCF7 [8].
Take `S=P1(c2ccc(Oc3ccccc3)cc2)Nc2ccccc2O1` (stereo not given): the IC50 came to 125 µM with WI-38, 73.9 µM in the data set with MCF7 [1] and 45.8 µM with SK-OV-3.
Regarding `S=P1(c2ccc(Oc3ccccc3)cc2)N[C@@H](c2ccccc2)[C@H](c2ccccc2)N1`, the half-maximal inhibitory concentration (IC50) in the data set on MCF7 [1] is above 400 µM; in the data set on SK-OV-3, 49 µM.
In the case of `COc1ccc(P2(=S)Nc3ccc(Cl)cc3N2)cc1` (stereo not given), the IC50 with MCF7 [1] and with SK-OV-3 was above 400 µM throughout.
